Experimental data from ChEMBL document CHEMBL1828503, “Design, synthesis and docking studies of quinoline-oxazolidinone hybrid molecules and their antitubercular properties” (2011).
≈ marks a conversion by molar mass, not a printed value.

Key:
Type in all cases: functional
Pseudomonas aeruginosa = test: Antimicrobial activity against Pseudomonas aeruginosa ATCC 27853 after 18 to 48 hrs by serial dilution method
Streptococcus pyogenes = test: Antimicrobial activity against Streptococcus pyogenes clinical isolate after 18 to 48 hrs by serial dilution method
[1] = test system: Mycolicibacterium fortuitum; test: Antimicrobial activity against Mycobacterium fortuitum ATCC 19542 after 7 days by resazurin assay; details: ATCC 19542, 168 h
Method in brief: (§1)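 Resazurin microplate assay. Culture added to fresh medium in 96-well plates. Compound stocks 2 mg/mL in DMF. DMF-only controls, with rifampicin and isoniazid as references. Incubated 7 days at 37 °C, then 0.01% resazurin in water added. Blue-to-pink change read after 1 h at 37 °C. MIC taken as the lowest concentration preventing the colour change.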

[2] = test system: Mycobacterium tuberculosis; test: Antimicrobial activity against Mycobacterium tuberculosis H37Rv ATCC 27294 assessed as growth inhibition after 7 days by resazurin assay
[3] = test system: Mycolicibacterium smegmatis; test: Antimicrobial activity against Mycobacterium smegmatis ATCC 19420 after 7 days by resazurin assay; details: ATCC 19420, 168 h; method in brief: as §1
Escherichia coli = test: Antimicrobial activity against Escherichia coli ATCC 25922 after 18 to 48 hrs by serial dilution method
[4] = test system: Mycobacterium tuberculosis; test: Antimicrobial activity against Mycobacterium tuberculosis H37Rv ATCC 27294 after 7 days by resazurin assay; details: H37Rv ATCC 27294, 168 h
Method in brief: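 M. tuberculosis H37Rv ATCC 27294 culture diluted into fresh medium in 96-well microtitre plates. Compounds were taken from 2 mg/mL stocks in DMF, with DMF-only control tubes and rifampicin and isoniazid as references. Plates were incubated 37 °C for 7 days, then 0.01% aqueous resazurin was added and read after 1 h at 37 °C. MIC is the lowest concentration preventing the blue-to-pink change.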

Klebsiella pneumoniae = test: Antimicrobial activity against Klebsiella pneumoniae clinical isolate after 18 to 48 hrs by serial dilution method
Staphylococcus aureus = test: Antimicrobial activity against Staphylococcus aureus ATCC 25923 after 18 to 48 hrs by serial dilution method

| Structure (SMILES) | MIC (Pseudomonas aeruginosa) [mg/L] | MIC (Streptococcus pyogenes) [mg/L] | MIC [1] [mg/L] | growth inhibition (GI) [2] [%] | MIC [3] [mg/L] | MIC (Escherichia coli) [mg/L] | MIC [4] [mg/L] | MIC (Klebsiella pneumoniae) [mg/L] | MIC (Staphylococcus aureus) [mg/L] |
| --- | --- | --- | --- | --- | --- | --- | --- | --- | --- |
| COc1ccc2nc(C)cc(N3CC(CNC(C)=O)OC3=O)c2c1 (stereo not given) | 0.4 (≈ 1.21 µM) | 0.2 (≈ 0.607 µM) | 10 (≈ 30.4 µM) | 95 | 2.5 (≈ 7.59 µM) | 0.2 (≈ 0.607 µM) | 0.625 (≈ 1.9 µM) | 0.1 (≈ 0.304 µM) | 0.8 (≈ 2.43 µM) |
| COc1ccc2nc(C)cc(N3CC(CNC(=O)C4CC4)OC3=O)c2c1 (stereo not given) | 0.4 (≈ 1.13 µM) | 0.4 (≈ 1.13 µM) | 10 (≈ 28.1 µM) | 90 | 10 (≈ 28.1 µM) | 0.8 (≈ 2.25 µM) | 1 (≈ 2.81 µM) | 1.6 (≈ 4.5 µM) | 0.8 (≈ 2.25 µM) |
| COc1ccc2nc(C)cc(N3CC(CNC(=O)C4CCC4)OC3=O)c2c1 (stereo not given) | 3.12 (≈ 8.46 µM) | 1.6 (≈ 4.33 µM) | 100 (≈ 271 µM) | 85 | 100 (≈ 271 µM) | 1.6 (≈ 4.33 µM) | 2.5 (≈ 6.77 µM) | 6.25 (≈ 16.9 µM) | 1.6 (≈ 4.33 µM) |
| COc1ccc2nc(C)cc(N3CC(CNC(=O)c4ccc(F)cc4)OC3=O)c2c1 (stereo not given) | 0.4 (≈ 0.977 µM) | 0.4 (≈ 0.977 µM) | 10 (≈ 24.4 µM) | 90 | 10 (≈ 24.4 µM) | 0.2 (≈ 0.488 µM) | 1 (≈ 2.44 µM) | 0.1 (≈ 0.244 µM) | 0.8 (≈ 1.95 µM) |
| COc1ccc2nc(C)cc(N3CC(CNC(=O)c4ccccc4F)OC3=O)c2c1 (stereo not given) | 3.12 (≈ 7.63 µM) | 3.12 (≈ 7.63 µM) | 10 (≈ 24.4 µM) | 90 | 5 (≈ 12.2 µM) | 6.25 (≈ 15.3 µM) | 1 (≈ 2.44 µM) | 6.25 (≈ 15.3 µM) | 1.6 (≈ 3.91 µM) |
| COc1ccc2nc(C)cc(N3CC(CNC(=O)c4ccccc4)OC3=O)c2c1 (stereo not given) | > 12.5 | 3.12 (≈ 7.98 µM) | 100 (≈ 255 µM) | 0 | 100 (≈ 255 µM) | > 12.5 | 100 (≈ 255 µM) | 6.25 (≈ 16 µM) | 3.12 (≈ 7.98 µM) |
| CCc1ccc(C(=O)NCC2CN(c3cc(C)nc4ccc(OC)cc34)C(=O)O2)cc1 (stereo not given) | > 12.5 | 6.25 (≈ 14.9 µM) | 100 (≈ 238 µM) | 0 | 100 (≈ 238 µM) | 3.12 (≈ 7.45 µM) | 100 (≈ 238 µM) | 1.6 (≈ 3.81 µM) | 1.6 (≈ 3.81 µM) |
| COc1ccc2nc(C)cc(N3CC(CNC(=O)c4ccc(C)cc4)OC3=O)c2c1 (stereo not given) | 3.12 (≈ 7.71 µM) | 1.6 (≈ 3.95 µM) | 100 (≈ 247 µM) | 0 | 100 (≈ 247 µM) | 3.12 (≈ 7.71 µM) | 100 (≈ 247 µM) | 3.12 (≈ 7.71 µM) | 3.12 (≈ 7.71 µM) |
| COc1ccc(C(=O)NCC2CN(c3cc(C)nc4ccc(OC)cc34)C(=O)O2)cc1 (stereo not given) | 0.2 (≈ 0.475 µM) | 0.4 (≈ 0.949 µM) | 10 (≈ 23.7 µM) | 85 | 5 (≈ 11.9 µM) | 0.2 (≈ 0.475 µM) | 5 (≈ 11.9 µM) | 0.1 (≈ 0.237 µM) | 0.8 (≈ 1.9 µM) |
| COc1ccc2nc(C)cc(N3CC(CNC(=O)c4ccc(C(F)(F)F)cc4)OC3=O)c2c1 (stereo not given) | 0.4 (≈ 0.871 µM) | 0.4 (≈ 0.871 µM) | 2.5 (≈ 5.44 µM) | 90 | 10 (≈ 21.8 µM) | 0.4 (≈ 0.871 µM) | 0.625 (≈ 1.36 µM) | 0.8 (≈ 1.74 µM) | 0.8 (≈ 1.74 µM) |
| COc1ccc(C(=O)NCC2CN(c3cc(C)nc4ccc(OC)cc34)C(=O)O2)c(C)c1 (stereo not given) | 3.12 (≈ 7.18 µM) | 1.6 (≈ 3.67 µM) | 100 (≈ 230 µM) | 85 | 100 (≈ 230 µM) | 1.6 (≈ 3.67 µM) | 1 (≈ 2.3 µM) | 0.8 (≈ 1.84 µM) | 0.8 (≈ 1.84 µM) |
| COc1ccc2nc(C)cc(N3CC(CNC(=O)c4ccc(Cl)cc4)OC3=O)c2c1 (stereo not given) | 6.25 (≈ 14.7 µM) | 3.12 (≈ 7.34 µM) | 100 (≈ 235 µM) | 85 | 100 (≈ 235 µM) | 3.12 (≈ 7.34 µM) | 100 (≈ 235 µM) | 6.25 (≈ 14.7 µM) | 1.6 (≈ 3.76 µM) |
| COc1ccc2nc(C)cc(NC(=O)CN3CC(CN(C)C)OC3=O)c2c1 (stereo not given) | 0.2 (≈ 0.537 µM) | 0.8 (≈ 2.15 µM) | 10 (≈ 26.9 µM) | 95 | 2.5 (≈ 6.71 µM) | 0.2 (≈ 0.537 µM) | 0.625 (≈ 1.68 µM) | 0.4 (≈ 1.07 µM) | 0.8 (≈ 2.15 µM) |
| CCN(CC)CC1CN(CC(=O)Nc2cc(C)nc3ccc(OC)cc23)C(=O)O1 (stereo not given) | 0.4 (≈ 0.999 µM) | 3.12 (≈ 7.8 µM) | 10 (≈ 25 µM) | 90 | 10 (≈ 25 µM) | 0.4 (≈ 0.999 µM) | 1 (≈ 2.5 µM) | 0.1 (≈ 0.25 µM) | 1.6 (≈ 4 µM) |
| COc1ccc2nc(C)cc(NC(=O)CN3CC(CN4CCN(C)CC4)OC3=O)c2c1 (stereo not given) | 1.6 (≈ 3.74 µM) | 0.4 (≈ 0.936 µM) | 10 (≈ 23.4 µM) | 90 | 10 (≈ 23.4 µM) | 0.4 (≈ 0.936 µM) | 1 (≈ 2.34 µM) | 0.1 (≈ 0.234 µM) | 0.8 (≈ 1.87 µM) |
| CCN1CCN(CC2CN(CC(=O)Nc3cc(C)nc4ccc(OC)cc34)C(=O)O2)CC1 (stereo not given) | 0.8 (≈ 1.81 µM) | 0.2 (≈ 0.453 µM) | 100 (≈ 226 µM) | 85 | 100 (≈ 226 µM) | 1.6 (≈ 3.62 µM) | 10 (≈ 22.6 µM) | 1.6 (≈ 3.62 µM) | 0.8 (≈ 1.81 µM) |
| COc1ccc2nc(C)cc(NC(=O)CN3CC(CN4CCN(C(C)=O)CC4)OC3=O)c2c1 (stereo not given) | 1.6 (≈ 3.51 µM) | 0.8 (≈ 1.76 µM) | 100 (≈ 220 µM) | 80 | 100 (≈ 220 µM) | 1.6 (≈ 3.51 µM) | 5 (≈ 11 µM) | 1.6 (≈ 3.51 µM) | 0.8 (≈ 1.76 µM) |
| COc1ccc2nc(C)cc(NC(=O)CN3CC(CN4CCN(C(C)C)CC4)OC3=O)c2c1 (stereo not given) | 0.8 (≈ 1.76 µM) | 1.6 (≈ 3.51 µM) | 100 (≈ 220 µM) | 85 | 100 (≈ 220 µM) | 0.8 (≈ 1.76 µM) | 5 (≈ 11 µM) | 3.12 (≈ 6.86 µM) | 1.6 (≈ 3.51 µM) |
| COc1ccc2nc(C)cc(NC(=O)CN3CC(CN4CCN(C(C)(C)C)CC4)OC3=O)c2c1 (stereo not given) | 0.8 (≈ 1.7 µM) | 0.8 (≈ 1.7 µM) | 100 (≈ 213 µM) | 0 | 100 (≈ 213 µM) | 1.6 (≈ 3.41 µM) | 100 (≈ 213 µM) | 1.6 (≈ 3.41 µM) | 1.6 (≈ 3.41 µM) |
| COc1ccc2nc(C)cc(NC(=O)CN3CC(CN4CCOCC4)OC3=O)c2c1 (stereo not given) | 0.4 (≈ 0.965 µM) | 0.2 (≈ 0.483 µM) | 10 (≈ 24.1 µM) | 95 | 10 (≈ 24.1 µM) | 0.1 (≈ 0.241 µM) | 1 (≈ 2.41 µM) | 0.1 (≈ 0.241 µM) | 0.8 (≈ 1.93 µM) |
| COc1ccc2nc(C)cc(NC(=O)CN3CC(CNC4CC4)OC3=O)c2c1 (stereo not given) | 1.6 (≈ 4.16 µM) | 3.12 (≈ 8.13 µM) | 100 (≈ 260 µM) | 90 | 100 (≈ 260 µM) | > 12.5 | 10 (≈ 26 µM) | > 12.5 | 1.6 (≈ 4.16 µM) |
| COc1ccc2nc(C)cc(NC(=O)CN3CC(CN4CCCC4)OC3=O)c2c1 (stereo not given) | 1.6 (≈ 4.02 µM) | 3.12 (≈ 7.84 µM) | 100 (≈ 251 µM) | 0 | 100 (≈ 251 µM) | > 12.5 | 100 (≈ 251 µM) | > 12.5 | 6.25 (≈ 15.7 µM) |
| COc1ccc2nc(C)cc(NC(=O)CN3CC(CN4CCCCC4)OC3=O)c2c1 (stereo not given) | 3.12 (≈ 7.58 µM) | 6.25 (≈ 15.2 µM) | 100 (≈ 242 µM) | 0 | 100 (≈ 242 µM) | > 12.5 | 100 (≈ 242 µM) | > 12.5 | 3.12 (≈ 7.58 µM) |
| COc1ccc2nc(C)cc(NC(=O)CN3CC(CNCC4CCCCC4)OC3=O)c2c1 (stereo not given) | > 12.5 | 1.6 (≈ 3.63 µM) | 100 (≈ 227 µM) | 0 | 100 (≈ 227 µM) | 6.25 (≈ 14.2 µM) | 100 (≈ 227 µM) | 6.25 (≈ 14.2 µM) | 6.25 (≈ 14.2 µM) |
| COc1ccc2nc(C)cc(NC(=O)CN3CC(CN4CCC(C)CC4)OC3=O)c2c1 (stereo not given) | > 12.5 | 6.25 (≈ 14.7 µM) | 100 (≈ 234 µM) | 0 | 100 (≈ 234 µM) | 6.25 (≈ 14.7 µM) | 100 (≈ 234 µM) | 6.25 (≈ 14.7 µM) | > 12.5 |
| COc1ccc2nc(C)cc(NC(=O)CN3CC(CNC4CCCC4)OC3=O)c2c1 (stereo not given) | > 12.5 | 6.25 (≈ 15.2 µM) | 100 (≈ 242 µM) | 0 | 100 (≈ 242 µM) | > 12.5 | 100 (≈ 242 µM) | 6.25 (≈ 15.2 µM) | > 12.5 |
| O=C(O)c1cn(C2CC2)c2cc(N3CCNCC3)c(F)cc2c1=O [CIPROFLOXACIN] | 0.4 (≈ 1.21 µM) | – | – | – | – | 0.025 (≈ 0.0754 µM) | – | – | 1 (≈ 3.02 µM) |
| NNC(=O)c1ccncc1 [ISONIAZID] | – | – | 12.5 (≈ 91.1 µM) | >95 | 50 (≈ 365 µM) | – | 0.7 (≈ 5.1 µM) | – | – |
| CO[C@H]1/C=C/O[C@@]2(C)Oc3c(C)c(O)c4c(O)c(c(/C=N/N5CCN(C)CC5)c(O)c4c3C2=O)NC(=O)/C(C)=C\C=C\[C@H](C)[C@H](O)[C@@H](C)[C@@H](O)[C@@H](C)[C@H](OC(C)=O)[C@@H]1C [RIFAMPIN] | – | – | 1.5 (≈ 1.82 µM) | >95 | 1.5 (≈ 1.82 µM) | – | 0.5 (≈ 0.608 µM) | – | – |
